These results are taken from article PMC3993932 (Molecular Pharmaceutics, 2014).

SMILES strings stand for the structures.

Series [1] can be described thus: In vitro release study by dialysis method. It counts as physicochemical. The procedure, abridged:
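Micelles, free parent drug, or free prodrug were placed in a 20 kDa MWCO dialysis cassette against 500 mL PBS (20 mM, pH 7.4) at 37 °C. The sink was refreshed at each sampling. Free prodrug was taken from a 6 mM Tween 80/ethanol (1:4) stock and diluted in HEPES saline to a final 100 μM. Cassette contents were sampled over time and quantified by HPLC. Ct/C0 = e^–kt was fitted by nonlinear regression, and t1/2 = 0.693/k.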

Series [2] relates to human pancreatic cancer BxPC-3 cells. Put plainly: Cell proliferation assay. The series is classed as cell-based. The note with it: BXPC-3, 72 h. The procedure, abridged:
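BxPC-3 cells were grown in RPMI with 10% FBS and penicillin/streptomycin at 37 °C under 5% CO2, then seeded in 96-well plates. Stocks were 1 mM (parent drug in PBS, prodrug in DMSO). Cells were exposed to 10–150 nM free or micellar test compound for 72 h. They were then fixed with 1% glutaraldehyde, stained with 0.1% crystal violet and dissolved in 10% acetic acid, with absorbance read at 595 nm. Viability was expressed as % of untreated wells.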

Series [3] concerns cytidine deaminase and cathepsin B. It counts as in vitro ADME, human. To be noted: by 1 h; cathepsin B 5 U/mL, cytidine deaminase 15 μg/mL, pH 6.5, 37 °C.
Series [4] can be described thus: Pharmacokinetic study in mice bearing BxPC-3 xenografts. It counts as in vivo. The procedure, abridged: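 Female nude mice carried BxPC-3 subcutaneous xenografts of 100–300 mm3 (3 per group). Mice received iv 25 mg/kg parent-drug equivalent as free drug in PBS, free prodrug in Tween 80/ethanol:PBS (1:4), or micelles. Retro-orbital blood was taken at 3–90 min. Samples were quenched with acetic acid, precipitated with acetonitrile, and analyzed by HPLC with internal standards for prodrug, parent and deaminated metabolite. t1/2, CLT and Vd,ss came from noncompartmental analysis.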

A further series has as its system BxPC-3 xenografts. Put plainly: Antitumor efficacy study in mice bearing BxPC-3 xenografts. To be noted: iv 10 mg/kg gemcitabine equivalent on days 0, 3, 7, 10. It counts as in vivo. An outline of the steps: (§1)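 Female athymic nude mice (nu/nu, 5–6 weeks) received subcutaneous BxPC-3 cells (2 × 10^6 in matrigel/RPMI) in each flank. At 50–100 mm3, mice were randomized to untreated, free parent drug in PBS, or micellar prodrug groups (4 per group). Dosing was iv 10 mg/kg parent-drug equivalent on days 0, 3, 7 and 10. Tumor volume was measured by caliper as 1/2 × length × width², and body weight was tracked. Groups were compared by t-test.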

Series [5] in a line: Body weight of treated mice in the efficacy study. It counts as in vivo. The note with it: iv 10 mg/kg gemcitabine equivalent twice weekly for 2 weeks. An outline of the steps: as §1
Series [6] relates to tumor cells with wild-type hENT1 and deoxycytidine kinase. The note with it: cell culture, tumor cells with wild-type hENT1 and deoxycytidine kinase ref 36; cited from earlier work.
The mark [7] stands for this setting: female, athymic nude (nu/nu), mouse, plasma, iv, 25 mg/kg.

As a reminder, the EC50 is the midpoint of the concentration-response curve. The AUC is concentration integrated over time. Read a low AUC as low exposure. The term Vd denotes the apparent volume that relates the amount in the body to the concentration in plasma or blood. Low readings indicate little distribution into tissue, high ones wide distribution into tissue.

For the compound `Nc1ccn([C@@H]2O[C@H](CO)[C@@H](O)C2(F)F)c(=O)n1` [gemcitabine, 2′,2′-difluorocytidine], the “release half-life (t1/2,release)” value in series [1] (dialysis) is reported as “about 15 min”. For the same compound, the “t1/2,release” value in series [1] (dialysis 20 kDa MWCO, PBS pH 7.4, 37 °C, 0.693/k) came to 14.4 min. Also, the release rate constant in series [1] (dialysis 20 kDa MWCO, PBS pH 7.4, 37 °C, free GemC18 in Tween 80/ethanol) was determined as 2.920 h^–1. The response in series [2] was half-maximal at 25 nM (EC50). Also, the “conversion to dFdU” value in series [3] is recorded as 80%. In series [4] (setting [7]), this compound showed an AUC of 18.8 µM·h and a Vd of 1.06 ± 0.132 L/kg. Also, the CLT of gemcitabine in series [4] (plasma gemcitabine, iv 25 mg/kg, mice) is 84.0 ± 4.0 mL/min/kg. In addition, the “effect on tumor growth” value in the series on BxPC-3 xenografts is on record as “unable to arrest the tumor growth”. The “body weight / overt toxicity” value in series [5] is “no overt toxicity”. The EC50 result in series [6] was “low nanomolar range”.
